From ChEMBL document CHEMBL4765303, “Synthesis and evaluation of butein derivatives for in vitro and in vivo inflammatory response suppression in lymphedema” (Eur J Med Chem, 2020)
Converted amounts (≈) assume the structure as drawn. The source made the active and inactive calls. No cut-off for these calls is given here.

Experiments:
[1] = Inhibition of LPS stimulated TNF alpha production in Balb/c mouse peritoneal macrophages at 20 uM measured by ELISA plate reader method; type: functional; conditions: Macrophage
Method in brief: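 Thioglycollate-elicited peritoneal exudate cells from male Balb/c mice, adherent fraction after overnight plating at 37 °C. Cells stimulated with 100 ng/mL LPS for 24 h with compound at 20 µM. Supernatant TNF-α measured by ELISA. Mean ± SD, n = 3.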

[2] = Inhibition of LPS stimulated TNF alpha production in Balb/c mouse peritoneal macrophages measured by ELISA plate reader method; type: functional; conditions: Macrophage
[3] = Metabolic stability in mouse liver microsomes assessed as percentage of compound remaining after 30 mins; type: ADME, Microsome; conditions: read-out: Stabilty
Method in brief: (§1)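 Phase I stability in liver microsomes from mouse, rat and human. Percent of compound remaining measured 30 min after reaction. Buspirone included as a control metabolized in Phase I.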

[4] = Metabolic stability in rat liver microsomes assessed as percentage of compound remaining after 30 mins; type: ADME, Microsome; conditions: read-out: Stabilty; method in brief: as §1
[5] = Metabolic stability in human liver microsomes assessed as percentage of compound remaining after 30 mins; type: ADME, Microsome; conditions: read-out: Stabilty; method in brief: as §1
[6] = Dissociation constant, pKa of compound; type: physicochemical
[7] = Kinetic solubility of compound in water; type: physicochemical; conditions: read-out: Kinetic_solubility
Mus musculus [8] = assay: Antiinflammatory activity in orally dosed surgical-induced lymphedema ICR mouse model assessed as reduction in lymphedema volume administered for 7 days before surgery and measured 7 days after surgery relative to control; type: functional; conditions: time 14 day
Method in brief: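 Lymphedema induced in the right lower limb of anesthetized male ICR mice by removing the superficial inguinal, popliteal and deep inguinal lymph nodes and a femoral lymphatic vessel, with limited cautery. Oral dosing at 100 mg/kg/day started 7 days before surgery and continued every 2 days afterwards. Limb volume measured by caliper on day 7 by blinded observers and compared with vehicle.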

[9] = Tmax in CD-1 mouse at 1 mg/kg, iv measured upto 1440 mins by LC/MS/MS analysis; type: ADME, organism-based; conditions: in vivo
Method in brief: (§2)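 Male CD-1 mice, 5 weeks old, dosed once, either by tail vein at 1 mg/kg or orally at 20 mg/kg or 100 mg/kg. Plasma levels give Cmax, Tmax and AUC. Values are mean ± SD from three mice. A prodrug is quantified through its main metabolite, the parent compound (LOQ <1 ng/mL).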

[10] = Tmax in CD-1 mouse at 20 mg/kg, po measured upto 1440 mins by LC/MS/MS analysis; type: ADME, organism-based; conditions: in vivo; method in brief: as §2
[11] = Tmax in CD-1 mouse at 100 mg/kg, po measured upto 1440 mins by LC/MS/MS analysis; type: ADME, organism-based; conditions: in vivo; method in brief: as §2
[12] = Cmax in CD-1 mouse at 1 mg/kg, iv measured upto 1440 mins by LC/MS/MS analysis; type: ADME, organism-based; set-up: route intravenous, dose 1 mg/kg, time <=1440; conditions: in vivo; method in brief: as §2
[13] = Cmax in CD-1 mouse at 20 mg/kg, po measured upto 1440 mins by LC/MS/MS analysis; type: ADME, organism-based; set-up: route oral, dose 20 mg/kg, time <=1440; conditions: in vivo; method in brief: as §2
[14] = Cmax in CD-1 mouse at 100 mg/kg, po measured upto 1440 mins by LC/MS/MS analysis; type: ADME, organism-based; set-up: route oral, dose 100 mg/kg, time <=1440; conditions: in vivo; method in brief: as §2
[15] = AUC (0 to infinity) in CD-1 mouse at 1 mg/kg, iv measured upto 1440 mins by LC/MS/MS analysis; type: ADME, organism-based; set-up: route intravenous, dose 1 mg/kg, time <=1440; conditions: in vivo, 24 h; method in brief: as §2
[16] = AUC (0 to infinity) in CD-1 mouse at 20 mg/kg, po measured upto 1440 mins by LC/MS/MS analysis; type: ADME, organism-based; set-up: route oral, dose 20 mg/kg, time <=1440; conditions: in vivo, 24 h; method in brief: as §2
[17] = AUC (0 to infinity) in CD-1 mouse at 100 mg/kg, po measured upto 1440 mins by LC/MS/MS analysis; type: ADME, organism-based; set-up: route oral, dose 100 mg/kg, time <=1440; conditions: in vivo; method in brief: as §2
Mus musculus [18] = assay: Antiinflammatory activity in orally dosed surgical-induced lymphedema ICR mouse model assessed as reduction in neutrophil infiltration administered for 7 days before surgery and measured 7 days after surgery; type: functional, organism-based; conditions: time 14.0 day
Method in brief: (§3)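 Surgical lymphedema model in male ICR mice with oral pretreatment starting 7 days before surgery. Right hind-limb tissue taken 15–25 mm distal on day 7 post-surgery and H&E-stained to assess dermal tissue and neutrophils. Groups: normal, vehicle, treated.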

Mus musculus [19] = assay: Antiinflammatory activity in orally dosed surgical-induced lymphedema ICR mouse model assessed as reduction in dermal layer lymphedema tissue administered for 7 days before surgery and measured 7 days after surgery; type: functional, organism-based; conditions: time 14.0 day; method in brief: as §3
Mus musculus [20] = assay: Antiinflammatory activity in orally dosed surgical-induced lymphedema ICR mouse model assessed as reduction in TNF-alpha mRNA expression administered 7 days before surgery and measured 7 days after surgery by RT-PCR analysis; type: functional, organism-based; conditions: time 14.0 day
Mus musculus [21] = assay: Antiinflammatory activity in orally dosed surgical-induced lymphedema ICR mouse model assessed as reduction in PPARgamma expression administered 7 days before surgery and measured 7 days after surgery by Western blot analysis; type: functional, organism-based; conditions: time 14.0 day
Mus musculus [22] = assay: Antiinflammatory activity in orally dosed surgical-induced lymphedema ICR mouse model assessed as reduction in PPARgamma expression administered 7 days before surgery and measured 7 days after surgery by immunofluorescence analysis; type: functional, organism-based; conditions: time 14.0 day
Method in brief: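 Surgical lymphedema in male ICR mice with oral pretreatment. Limb tissue harvested on day 7 post-surgery. Sections immunostained with anti-mouse PPARγ, Alexa Fluor 488 secondary and DAPI, then examined by fluorescence microscopy.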

Mus musculus [23] = assay: Antiinflammatory activity in orally dosed surgical-induced lymphedema ICR mouse model assessed as reduction in Fabp4 administered 7 days before surgery and measured 7 days after surgery by Western blot analysis; type: functional, organism-based; conditions: time 14.0 day
[24] = Oral bioavailability in CD-1 mouse at 20 mg/kg measured upto 1440 mins by LC/MS/MS analysis; type: ADME, organism-based; conditions: in vivo, 24 h
Method in brief: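 Male CD-1 mice (5 weeks) dosed orally at 20 mg/kg, with a 1 mg/kg tail-vein reference group. Bioavailability calculated as (AUCpo/AUCiv) × 100. Mean ± SD, three mice.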

Mus musculus [25] = assay: Antiinflammatory activity in orally dosed surgical-induced lymphedema ICR mouse model assessed as reduction in PPARgamma mRNA expression administered 7 days before surgery and measured 7 days after surgery by RT-PCR analysis; type: functional, organism-based; conditions: time 14.0 day
Mus musculus [26] = assay: Antiinflammatory activity in orally dosed surgical-induced lymphedema ICR mouse model assessed as reduction in Fabp4 mRNA expression administered 7 days before surgery and measured 7 days after surgery by RT-PCR analysis; type: functional, organism-based; conditions: time 14.0 day
Mus musculus [27] = assay: Antiinflammatory activity in orally dosed surgical-induced lymphedema ICR mouse model assessed as reduction in TNF-alpha expression administered 7 days before surgery and measured 7 days after surgery; conditions: time 14.0 day

CC(C)Oc1cc(O)ccc1C(=O)/C=C/c1ccc(O)c(O)c1
inhibition at 20 µM [1]: 64%

O=C(/C=C/c1ccc(F)c(O)c1)c1ccc(O)cc1O
inhibition at 20 µM [1]: 22%

O=C(/C=C/c1ccc(O)c(O)c1)c1ccc(Cl)cc1
inhibition at 20 µM [1]: 62% | IC50 [2]: 17.3 µM | remaining at 0.5 h [3]: 7.26% | remaining at 0.5 h [4]: 21.1% | remaining at 0.5 h [5]: 38% | pKa [6]: 9.23 | solubility kinetic [7]: 28 µg/mL (≈ 102 µM) | inhibition (INH) (Mus musculus [8]): 53%

Cc1cc(O)ccc1C(=O)/C=C/c1ccc(O)c(O)c1
inhibition at 20 µM [1]: 41% | IC50 [2]: 48.4 µM

Cc1ccc(C(=O)Oc2cc(O)ccc2C(=O)/C=C/c2ccc(O)c(O)c2)cc1
IC50 [2]: 18.9 µM

O=C(Oc1cc(O)ccc1C(=O)/C=C/c1ccc(O)c(O)c1)c1ccccc1
inhibition at 20 µM [1]: 51% | IC50 [2]: 14.6 µM | remaining at 0.5 h [3]: 4% | remaining at 0.5 h [4]: 7% | remaining at 0.5 h [5]: 2% | pKa [6]: 3.38 | solubility kinetic [7]: 136 µg/mL (≈ 361 µM) | Tmax [9]: 12 min | Tmax [10]: 24 min | Tmax [11]: 24 min | Cmax [12]: 110 ng/mL | Cmax [13]: 83 ng/mL | Cmax [14]: 1600 ng/mL | AUC [15]: 163 ng·h/mL | AUC [16]: 141 ng·h/mL | AUC ([17]; mouse, 24 h): 1224 ng·h/mL | inhibition (INH) (Mus musculus [8]): 70% | inhibition (Mus musculus [18]): Active | inhibition (Mus musculus [19]): Active | inhibition (Mus musculus [20]): Active | inhibition (Mus musculus [21]): Active | inhibition (Mus musculus [22]): Active | inhibition (Mus musculus [23]): Active | F [24]: 4% | inhibition (Mus musculus [25]): Active | inhibition (Mus musculus [26]): Active | inhibition (Mus musculus [27]): Active

O=C1CC2(CCCC2)CC(=O)N1CCCCN1CCN(c2ncccn2)CC1 [BUSPIRONE]
remaining at 0.5 h [3]: 0.0183% | remaining at 0.5 h [4]: 0.0928% | remaining at 0.5 h [5]: 4.7%

O=C(/C=C/c1ccc(O)c(O)c1)c1ccc(O)cc1O [BUTEIN]
inhibition at 20 µM [1]: 20% | IC50 [2]: 43.3 µM | remaining at 0.5 h [3]: 9.93% | remaining at 0.5 h [4]: 18.1% | remaining at 0.5 h [5]: 61.6% | pKa [6]: 7.96 | solubility kinetic [7]: 21 µg/mL (≈ 77.1 µM) | Tmax [9]: 6 min | Tmax [10]: 18 min | Tmax [11]: 18 min | Cmax [12]: 41 ng/mL | Cmax [13]: 43 ng/mL | Cmax [14]: 601 ng/mL | AUC [15]: 6.7 ng·h/mL | AUC [16]: 21 ng·h/mL | AUC(0-inf) ([17]; CD-1, mouse): 251 ng·h/mL | inhibition (INH) (Mus musculus [8]): 52% | inhibition (Mus musculus [18]): Active | inhibition (Mus musculus [19]): Active | inhibition (Mus musculus [20]): Active | inhibition (Mus musculus [21]): Active | inhibition (Mus musculus [22]): Active | inhibition (Mus musculus [23]): Active | inhibition (Mus musculus [25]): Active | inhibition (Mus musculus [26]): Active | inhibition (Mus musculus [27]): Active

CC(=O)Oc1ccc(C(=O)/C=C/c2ccc(OC(C)=O)c(OC(C)=O)c2)c(OC(C)=O)c1
inhibition at 20 µM [1]: 73% | IC50 [2]: 12.8 µM

O=C(/C=C/c1ccc(O)c(O)c1)c1ccc(O)cc1F
inhibition at 20 µM [1]: 32%

COc1ccc(C(=O)Oc2cc(O)ccc2C(=O)/C=C/c2ccc(O)c(O)c2)cc1
IC50 [2]: 20.8 µM

Cc1ccc(C(=O)/C=C/c2ccc(O)c(O)c2)cc1
inhibition at 20 µM [1]: 61% | IC50 [2]: 18.6 µM

O=C(Oc1cc(O)ccc1C(=O)/C=C/c1ccc(O)c(O)c1)c1ccc(Cl)cc1
IC50 [2]: 17.9 µM
